Data as given in article PMC11877486 (Science Progress, 2025).
Where a name gives a salt, the structure may show the parent alone. Read-outs that look alike come from different tables or passages of the source. Peptide text beside a SMILES is read from it.

Experiments:
[1] = Plasma concentration of colistin sulfate in patients on CVVHDF; format: in vivo; conditions: human, iv, SD
Outline: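 Adult patients on CVVHDF (AN69 polyacrylonitrile filter; blood flow 100–200 ml/min) received iv colistin sulfate infused over 0.5 h or 2 h. At steady state, samples were drawn from the dorsal foot artery just before dosing (Cmin) and at roughly 0.5, 1, 2, 4 and 6 h after. Plasma was stored at −80°C. Colistin A and B were measured separately by UHPLC-MS/MS on a HILIC column (LOQ 0.027 and 0.053 mg/l) and summed. AUC0−24h was calculated by the trapezoidal rule.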

[2] = derived from preclinical studies; cited from earlier work
[3] = cited from earlier work
[4] = cited from earlier work; remark: listed apart in the source
[5] = cited from earlier work; for population typical value CL, previous research: critically ill patients
[6] = Population PK model; format: in vivo, human
Outline: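 NONMEM 7.4 was fitted to 86 plasma concentrations from 20 CVVHDF patients, using FOCE to compare one- and two-compartment models. Interindividual variability was exponential. […] Validation used goodness-of-fit plots, a pcVPC with 1000 simulated patients and a 1000-sample bootstrap.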

[7] = system: isolated pathogens (CRO), mainly Klebsiella pneumoniae, Acinetobacter baumannii, Pseudomonas aeruginosa; assay: Drug sensitivity of isolated pathogens; format: cell-based; conditions: all isolated pathogens (CRO) of the 20 patients
[8] = cited from earlier work; for population typical value of CL: critically ill patients

## CC[C@H](C)CCCCC(=O)N[C@@H](CCN)C(=O)N[C@H](C(=O)N[C@@H](CCN)C(=O)N[C@H]1CCNC(=O)[C@H]([C@@H](C)O)NC(=O)[C@H](CCN)NC(=O)[C@H](CCN)NC(=O)[C@H](CC(C)C)NC(=O)[C@@H](CC(C)C)NC(=O)[C@H](CCN)NC1=O)[C@@H](C)O [colistin sulfate] (HELM PEPTIDE1{[CC[C@H](C)CCCCC(=O)[*:2]].[Dab].T.[Dab].[Dab].[Dab].[dL].L.[Dab].[Dab].T}$PEPTIDE1,PEPTIDE1,5:R3-11:R2$$$V2.0)
[1]
  AUC(0-t): 12500 ± 6410 ng·h/mL
[2]
  protein binding rate: about 50%
[3]
  solubility in water: water-soluble
[4]; CRRT group, p = 0.328 vs non-CRRT
  steady-state trough concentration: 0.58 ± 0.30 mg/L
[4]; non-CRRT group
  steady-state trough concentration: 0.64 ± 0.25 mg/L
[5]; first of two values
  population typical value CL, previous research: 0.994 L/h
[5]; second of two values
  population typical value CL, previous research: 1.5 L/h
[5]; non-CRRT patients
  plasma concentration range: 280 to 6200 ng/mL
[6]; bootstrap, 1000 samples
  Q, bootstrap median: 27.15 L/h
  V1, bootstrap median: 20.58 L
  V2, bootstrap median: 34.71 L
  θCysC, bootstrap median: −0.537
  θwt, bootstrap median: 1.189
[6]; bootstrap, 1000 samples, 989 successful
  CL, bootstrap median: 3.18 L/h
[6]; effect of CysC on CL, (CYSC/2.31)^θ
  θCysC, final model estimate: −0.626
[6]; effect of WT on CL, (WT/65)^θ
  θwt, final model estimate: 1.030
[6]; human, plasma, iv
  clearance: 61.5 mL/min
[6]; intercompartmental clearance, patients on CVVHDF
  Q, final model estimate: 25.30 L/h
[6]; volume of distribution in the central compartment, patients on CVVHDF
  V1, final model estimate: 20.50 L
[6]; volume of distribution in the peripheral compartment, patients on CVVHDF
  V2, final model estimate: 33.20 L

## C[C@@H](O)[C@H]1C(=O)N2C(C(=O)O)=C(S[C@@H]3CN[C@H](C(=O)N(C)C)C3)[C@H](C)[C@H]12 [meropenem]
[7]
  MIC: ≥ 8 µg/mL

## polymyxin B sulfate
[8]; CVVH group
  population typical value of CL: 4.52 L/h
[8]; CVVH group, p < 0.001 vs non-CVVH
  AUC: 27940 ± 10920 ng·h/mL
[8]; non-CVVH group
  population typical value of CL: 1.95 L/h
  AUC: 77890 ± 35660 ng·h/mL
